{"source": "ChEMBL document CHEMBL1123910", "about": "“Indolizidine and quinolizidine derivatives of the dopamine autoreceptor agonist 3-(3-hydroxyphenyl)-N-n-propylpiperidine (3-PPP)” (1987)", "format_in_all_cases": "functional", "key": {"[1]": {"system": "Rattus norvegicus", "assay": "Ispilateral circling behavior in 6-OH-DA-lesioned rats was recorded after subcutaneous administration", "details": "sc"}, "[2]": {"system": "Rattus norvegicus", "assay": "Inhibition of spontaneous locomotor activity was performed in photocell cages at 30-45 minutes after subcutaneous administration", "in_short": "(§1)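 Rats in photocell cages. Motility counted 30-45 min after sc test drug or saline. Injection volume 5 mL/kg.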"}, "[3]": {"organism": "Rattus norvegicus", "assay": "Reversal of reserpine plus alpha-Methyl-p-tyrosine-induced hypoactivity in rats was recorded.", "in_short": "(§2)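 Rats pretreated with reserpine (8.2 µmol/kg = 5 mg/kg sc) 16-20 h before, and α-methyl-p-tyrosine methyl ester (813 µmol/kg = 200 mg/kg ip) 2 h before, test drug or saline. Motility measured under artificial light for 1 h from injection. Counts scored 0 (0-49), 1 (50-149) or 2 (>150). ED50 by log-probit as dose giving half-maximal score.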"}, "[4]": {"system": "Rattus norvegicus", "assay": "Contralateral circling behavior in 6-OH-DA-lesioned rats was recorded after subcutaneous administration"}, "[5]": {"system": "Rattus norvegicus", "assay": "Antagonism of apomorphine induced stereotype in rats was recorded at 30 minutes after subcutaneous administration of apomorphine", "details": "sc, 0.5 h", "in_short": "(§3)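 Rats housed in wire mesh cages from the day before. Test drug or saline given sc 30 min before apomorphine (8.2 µmol = 2.5 mg/kg, sc). Oral stereotypy (licking, biting) scored every 15 min for 90 min. ED50 taken from the 30-min post-apomorphine observation, when control activity peaked.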"}, "[6]": {"system": "Rattus norvegicus", "assay": "Reversal of reserpine plus alpha-Methyl-p-tyrosine-induced hypoactivity in rats was recorded at 1 h after administration", "in_short": "as §2"}, "[7]": {"system": "Rattus norvegicus", "assay": "Antagonism of apomorphine induced stereotype was recorded at 30 minutes after apomorphine subcutaneous administration", "details": "sc, 0.5 h", "in_short": "as §3"}, "[8]": {"system": "Rattus norvegicus", "assay": "Reversal of reserpine plus alpha-Methyl-p-tyrosine-induced hypoactivity in rats was recorded at 1 hr after subcutaneous administration", "details": "sc", "in_short": "as §2"}, "[9]": {"system": "Rattus norvegicus", "assay": "Reversal of reserpine plus alpha-Methyl-p-tyrosine-induced hypoactivity in rats was recorded after subcutaneous administration", "details": "sc", "in_short": "as §2"}, "[10]": {"system": "Rattus norvegicus", "assay": "Antagonism of apomorphine induced stereotype in rats was recorded at 30 minutes after subcutaneous administration apomorphine", "details": "sc, 0.5 h", "in_short": "as §3"}, "[11]": {"system": "Rattus norvegicus", "assay": "Antagonism of apomorphine induced stereotype in rats was recorded after subcutaneous administration of apomorphine", "details": "sc", "in_short": "as §3"}, "[12]": {"system": "Rattus norvegicus", "assay": "Inhibition of spontaneous locomotor activity was performed in photocell cages. Motility was measured at […] after subcutaneous administration", "details": "sc", "in_short": "as §1"}, "[13]": {"organism": "Rattus norvegicus", "assay": "Inhibition of spontaneous locomotor activity was performed in photocell cages. Motility was measured at 5 minutes", "in_short": "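Rats in photocell cages. Motility counted 5 min after sc injection of test drug. Injection volume 5 mL/kg.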"}, "[14]": {"system": "Rattus norvegicus", "assay": "Inhibition of spontaneous locomotor activity was performed in photocell cages. Motility was measured at […] after subcutaneous administration; value ranges from 4.2-11", "details": "sc", "in_short": "as §1"}, "[15]": {"details": "Rattus norvegicus, sc, read-out: ED50"}}, "data": [{"smiles": "Oc1cccc(C2CCC3CCCCN3C2)c1", "note": "(stereo not drawn) [listing 1 of 2 here]", "values": [{"measurement": "ED50", "setting": "[1]", "value": 9.3, "unit": "µmol/kg"}, {"measurement": "ED50", "setting": "[2]; [15]", "value": "> 64", "unit": "µmol/kg"}, {"measurement": "ED50", "setting": "[3]", "value": "> 62", "unit": "µmol/kg"}]}, {"smiles": "Oc1cccc(C2CCC3CCCCN3C2)c1", "note": "(stereo not drawn) [listing 2 of 2 here]", "values": [{"measurement": "ED50", "setting": "[2]; sc", "value": "> 62", "unit": "µmol/kg"}, {"measurement": "ED50", "setting": "[4]; [15]", "value": "> 64", "unit": "µmol/kg"}]}, {"smiles": "CCCN1CCCC(c2cccc(O)c2)C1", "note": "(stereo not drawn)", "values": [{"measurement": "ED50", "setting": "[2]; [15]", "value": 3.4, "unit": "µmol/kg"}, {"measurement": "ED50", "setting": "[4]; [15]", "value": 1.7, "unit": "µmol/kg"}, {"measurement": "ED50", "setting": "[5]", "value": "> 67", "unit": "µmol/kg"}]}, {"smiles": "Oc1cccc(C2CCC3CCCN3C2)c1", "note": "(stereo not drawn)", "values": [{"measurement": "ED50", "setting": "[2]; [15]", "value": "> 67", "unit": "µmol/kg"}, {"measurement": "ED50", "setting": "[4]; [15]", "value": "> 67", "unit": "µmol/kg"}]}, {"smiles": "CCCN1CCC[C@H](c2cccc(O)c2)C1", "values": [{"measurement": "ED50", "setting": "[6]", "value": 40, "unit": "µmol/kg"}, {"measurement": "ED50", "setting": "[4]; [15]", "value": 1.9, "unit": "µmol/kg"}, {"measurement": "ED50", "setting": "[5]", "value": 63, "unit": "µmol/kg"}]}, {"smiles": "Oc1cccc(C2=CCCN3CCCCC23)c1", "note": "(stereo not drawn)", "values": [{"measurement": "ED50", "setting": "[2]; [15]", "value": 8.5, "unit": "µmol/kg"}, {"measurement": "ED50", "setting": "[7]", "value": 34, "unit": "µmol/kg"}, {"measurement": "ED50", "setting": "[4]; [15]", "value": "> 87", "unit": "µmol/kg"}, {"measurement": "ED50", "setting": "[8]", "value": "> 87", "unit": "µmol/kg"}]}, {"smiles": "Oc1cccc(C2CCC3CCCN3C2)c1", "note": "(single isomer, unassigned)", "values": [{"measurement": "ED50", "setting": "[2]; sc", "value": "> 67", "unit": "µmol/kg"}]}, {"smiles": "Oc1cccc(C2CCCN3CCCCC23)c1", "note": "(single isomer, unassigned; 20a)", "values": [{"measurement": "ED50", "setting": "[2]", "value": ">64", "unit": "µM/kg"}, {"measurement": "ED50", "setting": "[4]", "value": ">64", "unit": "µM/kg"}]}, {"smiles": "Oc1cccc(C2CCCN3CCCCC23)c1", "note": "(single isomer, unassigned; 20e)", "values": [{"measurement": "ED50", "setting": "[2]; [15]", "value": 63, "unit": "µmol/kg"}, {"measurement": "ED50", "setting": "[4]; [15]", "value": "> 87", "unit": "µmol/kg"}]}, {"smiles": "Oc1cccc(C2CCCN3CCCC23)c1", "note": "(single isomer, unassigned; (+))", "values": [{"measurement": "ED50", "setting": "[9]", "value": 150, "unit": "µmol/kg"}, {"measurement": "ED50", "setting": "[2]", "value": 3.9, "unit": "µM/kg"}, {"measurement": "ED50", "setting": "[10]", "value": "> 157", "unit": "µmol/kg"}, {"measurement": "ED50", "setting": "[4]", "value": 7.1, "unit": "µM/kg"}]}, {"smiles": "Oc1cccc(C2CCCN3CCCC23)c1", "note": "(single isomer, unassigned; (-))", "values": [{"measurement": "ED50", "setting": "[2]", "value": 40, "unit": "µM/kg"}, {"measurement": "ED50", "setting": "[4]", "value": ">79", "unit": "µM/kg"}, {"measurement": "ED50", "setting": "[5]", "value": 100, "unit": "µmol/kg"}]}, {"smiles": "Oc1cccc(C2CCCN3CCCC23)c1", "note": "(stereo in doubt; 19a)", "values": [{"measurement": "ED50", "setting": "[2]", "value": ">67", "unit": "µM/kg"}, {"measurement": "ED50", "setting": "[4]", "value": ">67", "unit": "µM/kg"}]}, {"smiles": "Oc1cccc(C2CCCN3CCCC23)c1", "note": "(stereo in doubt; 19e)", "values": [{"measurement": "ED50", "setting": "[2]; sc", "value": 7.5, "unit": "µmol/kg"}, {"measurement": "ED50", "setting": "[11]", "value": "> 134", "unit": "µmol/kg"}, {"measurement": "ED50", "setting": "[4]", "value": 13, "unit": "µM/kg"}]}, {"smiles": "CN1CCc2cccc3c2[C@H]1Cc1ccc(O)c(O)c1-3", "note": "[APOMORPHINE]", "values": [{"measurement": "ED50", "setting": "[4]; [15]", "value": 0.058, "unit": "µmol/kg"}, {"measurement": "ED50", "setting": "[8]", "value": 0.27, "unit": "µmol/kg"}, {"measurement": "ED50", "setting": "[12]", "value": 0.64, "unit": "µmol/kg"}, {"measurement": "ED50", "setting": "[13]", "value": 0.092, "unit": "µmol/kg"}]}, {"smiles": "CCCN1CCC[C@@H](c2cccc(O)c2)C1", "note": "[PRECLAMOL]", "values": [{"measurement": "ED50", "setting": "[14]", "value": 11, "unit": "µmol/kg"}, {"measurement": "ED50", "setting": "[6]", "value": "> 67", "unit": "µmol/kg"}, {"measurement": "ED50", "setting": "[10]", "value": 33, "unit": "µmol/kg"}, {"measurement": "ED50", "setting": "[4]; [15]", "value": 0.77, "unit": "µmol/kg"}, {"measurement": "ED50", "setting": "[13]", "value": 1.9, "unit": "µmol/kg"}]}]}
